Assay results reported in ChEMBL document CHEMBL4619741, “Screening of chalcone analogs with anti-depressant, anti-inflammatory, analgesic, and COX-2-inhibiting effects” (Bioorg Med Chem Lett, 2020).
Active and inactive are the calls of the source. No cut-off for these calls is given here.

Assays:
Mus musculus [1] = test: Antidepressant activity in mouse assessed as immobility time at 30 mg/kg, ip by forced swimming test (reference value: 172.3 +/- 9.67 sec); assay type: functional
Mus musculus [2] = test: Antiinflammatory activity against dimethylbenzene-induced ear edema mouse model assessed as inhibition of ear edema at 30 mg/kg, ip pretreated with compounds followed by dimethylbenzene challenge relative to control; assay type: functional
Method in brief: (§1)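 Intraperitoneal dosing (test agents 30 mg/kg, reference 3 mg/kg) given before topical dimethylbenzene to mouse ear. Ear inflammation was measured by weight (mg), and inhibition was expressed as percent versus control at 60 min.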

Mus musculus [3] = test: Antiinflammatory activity against dimethylbenzene-induced ear edema mouse model assessed as inhibition of ear edema at 3 mg/kg, ip pretreated with compounds followed by dimethylbenzene challenge relative to control; assay type: functional; method in brief: as §1
Mus musculus [4] = test: Analgesic activity in mouse assessed as inhibition of acetic acid-induced writhing at 3 mg/kg, ip relative to control; assay type: functional
Mus musculus [5] = test: Antidepressant activity in mouse assessed as reduction in duration of immobility at 30 mg/kg, ip relative to control; assay type: functional
Mus musculus [6] = test: Antidepressant activity in mouse assessed as increase in serotonin level at 30 mg/kg, ip; assay type: functional, organism-based
Method in brief: (§2)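 Mice under stress treated intraperitoneally (30 mg/kg), alongside normal-vehicle and stress-vehicle groups; serotonin, norepinephrine and dopamine levels measured; n = 8 per group; values as mean ± SEM; significance tested against stress vehicle and normal vehicle.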

Mus musculus [7] = test: Antidepressant activity in mouse assessed as change in norepinephrine level at 30 mg/kg, ip; assay type: functional, organism-based; method in brief: as §2
Mus musculus [8] = test: Antidepressant activity in mouse assessed as change in dopamine level at 30 mg/kg, ip; assay type: functional, organism-based; method in brief: as §2
[9] = biological target: T1, Prostaglandin G/H synthase 1 (Ovis aries, UniProt P05979); test: Inhibition of ovine COX1 by ELISA
T1 sequence (P05979 whole entry): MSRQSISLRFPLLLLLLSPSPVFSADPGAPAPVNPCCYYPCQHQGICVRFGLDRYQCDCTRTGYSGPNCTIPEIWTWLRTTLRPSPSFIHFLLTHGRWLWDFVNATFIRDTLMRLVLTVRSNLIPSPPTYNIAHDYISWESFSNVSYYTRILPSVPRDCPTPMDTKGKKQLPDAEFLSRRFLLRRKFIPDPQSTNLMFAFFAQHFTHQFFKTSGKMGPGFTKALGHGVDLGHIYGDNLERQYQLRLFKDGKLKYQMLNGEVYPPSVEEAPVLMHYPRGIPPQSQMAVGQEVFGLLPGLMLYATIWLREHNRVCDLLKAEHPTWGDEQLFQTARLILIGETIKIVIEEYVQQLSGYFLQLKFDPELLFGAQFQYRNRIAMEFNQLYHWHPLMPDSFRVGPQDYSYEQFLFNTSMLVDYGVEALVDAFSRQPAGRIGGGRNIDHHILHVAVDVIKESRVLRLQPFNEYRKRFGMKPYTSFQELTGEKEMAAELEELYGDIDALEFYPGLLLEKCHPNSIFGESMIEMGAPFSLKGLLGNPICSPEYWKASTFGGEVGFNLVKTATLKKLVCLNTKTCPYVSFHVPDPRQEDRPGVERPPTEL
Method in brief: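 Ovine COX-1 inhibition followed through enzyme peroxidase activity with a colorimetric enzyme immunoassay kit; IC50 values determined; mean and SD of three measurements.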

Mus musculus [10] = test: Antidepressant activity in mouse assessed as immobility time at 3 mg/kg, ip by forced swimming test (reference value: 172.3 +/- 9.67 sec); assay type: functional
Mus musculus [11] = test: Antidepressant activity in mouse assessed as reduction in duration of immobility at 3 mg/kg, ip relative to control; assay type: functional
Mus musculus [12] = test: Antidepressant activity in mouse assessed as increase in serotonin level at 3 mg/kg, ip; assay type: functional, organism-based
Mus musculus [13] = test: Antidepressant activity in mouse assessed as change in norepinephrine level at 3 mg/kg, ip; assay type: functional, organism-based
Mus musculus [14] = test: Antidepressant activity in mouse assessed as change in dopamine level at 3 mg/kg, ip; assay type: functional, organism-based

For `Cc1nc2ccccc2c(-c2ccccc2)c1C(=O)/C=C/c1ccc(F)cc1F`, the Time (Mus musculus [1]) was 51.5 s and the inhibition in vivo at 30 mg/kg (Mus musculus [2]) was 65.8%.

Work on `Cc1cccc(/C=C/C(=O)c2c(C)nc3ccccc3c2-c2ccccc2)c1` yielded a Time (Mus musculus [1]) of 57.5 s and an inhibition in vivo at 30 mg/kg (Mus musculus [2]) of 67.1%.

With `Cc1nc2ccccc2c(-c2ccccc2)c1C(=O)/C=C/c1ccc(O)cc1` the Time (Mus musculus [1]) was 79.3 s and the inhibition in vivo at 30 mg/kg (Mus musculus [2]) was 78.8%.

`COc1ccc2c(c1)c(CC(=O)O)c(C)n2C(=O)c1ccc(Cl)cc1` [INDOMETHACIN] gave an inhibition in vivo at 3 mg/kg (Mus musculus [3]) of 51.1% and an inhibition in vivo at 3 mg/kg (Mus musculus [4]) of 78.3%.

In the case of `Cc1ccc(/C=C/C(=O)c2c(C)nc3ccccc3c2-c2ccccc2)cc1`, the Time (Mus musculus [1]) is reported as 63 s and the inhibition in vivo at 30 mg/kg (Mus musculus [2]) is reported as 61.3%.

In the case of `Cc1nc2ccccc2c(-c2ccccc2)c1C(=O)/C=C/c1ccc(F)cc1`, the Time (Mus musculus [1]) is reported as 25.8 s, the inhibition in vivo at 30 mg/kg (Mus musculus [5]) is reported as 85% and the inhibition in vivo at 30 mg/kg (Mus musculus [2]) is reported as 88.3%. For the same compound, the Activity (Mus musculus [6]) was “Active”, the Activity (Mus musculus [7]) was “inactive” and the Activity (Mus musculus [8]) was “inactive”. The IC50 [9] was 10.2 µM.

With `COc1ccccc1/C=C/C(=O)c1c(C)nc2ccccc2c1-c1ccccc1` the Time (Mus musculus [1]) was 109.3 s and the inhibition in vivo at 30 mg/kg (Mus musculus [2]) was 62.1%.

In the case of `Cc1nc2ccccc2c(-c2ccccc2)c1C(=O)/C=C/c1cccc(Br)c1`, the Time (Mus musculus [1]) is reported as 13.8 s, the inhibition in vivo at 30 mg/kg (Mus musculus [5]) is reported as 92% and the inhibition in vivo at 30 mg/kg (Mus musculus [2]) is reported as 72.9%.

`Cc1nc2ccccc2c(-c2ccccc2)c1C(=O)/C=C/c1ccccc1Cl` gave a Time (Mus musculus [1]) of 136.3 s and an inhibition in vivo at 30 mg/kg (Mus musculus [2]) of 73.2%.

In the case of `Cc1nc2ccccc2c(-c2ccccc2)c1C(=O)/C=C/c1c(Cl)cccc1Cl`, the Time (Mus musculus [1]) is reported as 52 s and the inhibition in vivo at 30 mg/kg (Mus musculus [2]) is reported as 46.7%.

In the case of `Cc1nc2ccccc2c(-c2ccccc2)c1C(=O)/C=C/c1ccccc1F`, the Time (Mus musculus [1]) is reported as 49.3 s and the inhibition in vivo at 30 mg/kg (Mus musculus [2]) is reported as 81.2%.

For `COc1cccc(/C=C/C(=O)c2c(C)nc3ccccc3c2-c2ccccc2)c1`, the Time (Mus musculus [1]) was 48.5 s and the inhibition in vivo at 30 mg/kg (Mus musculus [2]) was 74.6%.

`Cc1nc2ccccc2c(-c2ccccc2)c1C(=O)/C=C/c1cccc(F)c1` was tested, and the Time (Mus musculus [1]) was 38.3 s, the inhibition in vivo at 30 mg/kg (Mus musculus [5]) was 77.8% and the inhibition in vivo at 30 mg/kg (Mus musculus [2]) was 69.2%.

For `Cc1nc2ccccc2c(-c2ccccc2)c1C(=O)/C=C/c1ccc(Br)cc1`, the Time (Mus musculus [1]) was 75.8 s and the inhibition in vivo at 30 mg/kg (Mus musculus [2]) was 74.1%.

For `CNCCC(Oc1ccc(C(F)(F)F)cc1)c1ccccc1` (stereo unspecified) [FLUOXETINE], the Time (Mus musculus [10]) was 88.1 s, the inhibition in vivo at 3 mg/kg (Mus musculus [11]) was 48.9% and the Activity (Mus musculus [12]) was “Active”. The Activity (Mus musculus [13]) was “inactive” and the Activity (Mus musculus [14]) was “inactive”.

For `Cc1nc2ccccc2c(-c2ccccc2)c1C(=O)/C=C/c1cccc(Cl)c1`, the Time (Mus musculus [1]) was 48.5 s and the inhibition in vivo at 30 mg/kg (Mus musculus [2]) was 53.6%.

`Cc1nc2ccccc2c(-c2ccccc2)c1C(=O)/C=C/c1ccc(Cl)cc1` gave a Time (Mus musculus [1]) of 29.3 s, an inhibition in vivo at 30 mg/kg (Mus musculus [5]) of 83% and an inhibition in vivo at 30 mg/kg (Mus musculus [2]) of 85.5%.

Work on `Cc1ccccc1/C=C/C(=O)c1c(C)nc2ccccc2c1-c1ccccc1` yielded a Time (Mus musculus [1]) of 86.3 s and an inhibition in vivo at 30 mg/kg (Mus musculus [2]) of 70.9%.

Work on `Cc1nc2ccccc2c(-c2ccccc2)c1C(=O)/C=C/c1ccc(C(C)C)cc1` yielded a Time (Mus musculus [1]) of 22.8 s, an inhibition in vivo at 30 mg/kg (Mus musculus [5]) of 86.8% and an inhibition in vivo at 30 mg/kg (Mus musculus [2]) of 76.8%. For the same compound, the Activity (Mus musculus [6]) was “Active”, the Activity (Mus musculus [7]) was “inactive” and the Activity (Mus musculus [8]) was “inactive”. The IC50 [9] was 8.95 µM.

For `Cc1nc2ccccc2c(-c2ccccc2)c1C(=O)/C=C/c1ccccc1Br`, the Time (Mus musculus [1]) was 60.3 s and the inhibition in vivo at 30 mg/kg (Mus musculus [2]) was 55%.

Compound `COc1ccc(/C=C/C(=O)c2c(C)nc3ccccc3c2-c2ccccc2)cc1O` has a Time (Mus musculus [1]) of 52.3 s and an inhibition in vivo at 30 mg/kg (Mus musculus [2]) of 65.5%.

Compound `Cc1nc2ccccc2c(-c2ccccc2)c1C(=O)/C=C/c1ccc(Cl)cc1Cl` has a Time (Mus musculus [1]) of 31.5 s, an inhibition in vivo at 30 mg/kg (Mus musculus [5]) of 81% and an inhibition in vivo at 30 mg/kg (Mus musculus [2]) of 81.3%.

For `Cc1nc2ccccc2c(-c2ccccc2)c1C(=O)/C=C/c1ccc(N(C)C)cc1`, the Time (Mus musculus [1]) was 47.5 s and the inhibition in vivo at 30 mg/kg (Mus musculus [2]) was 69.7%.

`Cc1nc2ccccc2c(-c2ccccc2)c1C(=O)/C=C/c1ccc([N+](=O)[O-])cc1` showed a Time (Mus musculus [1]) of 46.8 s, an inhibition in vivo at 30 mg/kg (Mus musculus [5]) of 72.8% and an inhibition in vivo at 30 mg/kg (Mus musculus [2]) of 42.9%.

`COc1ccc(/C=C/C(=O)c2c(C)nc3ccccc3c2-c2ccccc2)cc1` was tested, and the Time (Mus musculus [1]) was 83.5 s and the inhibition in vivo at 30 mg/kg (Mus musculus [2]) was 66.7%.

`Cc1nc2ccccc2c(-c2ccccc2)c1C(=O)/C=C/c1cccc(O)c1` gave a Time (Mus musculus [1]) of 32.8 s, an inhibition in vivo at 30 mg/kg (Mus musculus [5]) of 80% and an inhibition in vivo at 30 mg/kg (Mus musculus [2]) of 65.2%.
